In ChEMBL document CHEMBL4689842, “EUbOPEN Chemogenomics Library wave 1” (2021):

Tests used:
[1] = test system: U2OS; assay: Incucyte cell viability with U2OS; type: toxicity, cell-based; conditions: human, 10 µM, compound concentration 10 uM; also: filed as whole numbers so only -1 and 0 and 1 occur
[2] = test system: U2OS; assay: Multiplex assay against U2OS; type: toxicity, cell-based; conditions: human
Procedure, shortened: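 Values for tubulin, mitochondrial-mass and membrane-permeability phenotypes are per cents of cells with healthy nuclei. These cells were identified by CellPathfinder machine-learning gating of live cells that had been stained at seeding with Hoechst33342, BioTracker Green Microtubule Cytoskeleton Dye, MitoTracker Red and Annexin V Alexa Fluor 680 and imaged on a CQ1 microscope at 37°C and 5% CO2 after compound addition. The gating first set Hoechst high-intensity objects apart from normal cells, then split normal cells into healthy, pyknosed or fragmented nuclei, and pyknosed cells into mitotic or apoptotic.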

[3] = 12 h, 1 µM, compound concentration 1 uM, replicate 1
[4] = 12 h, 1 µM, compound concentration 1 uM, replicate 2
[5] = 12 h, 10 µM, compound concentration 10 uM, replicate 1
[6] = 12 h, 10 µM, compound concentration 10 uM, replicate 2
[7] = 24 h, 1 µM, compound concentration 1 uM, replicate 1
[8] = 24 h, 1 µM, compound concentration 1 uM, replicate 2
[9] = 24 h, 10 µM, compound concentration 10 uM, replicate 1
[10] = 24 h, 10 µM, compound concentration 10 uM, replicate 2

Q: With CN(C)CCOc1ccc(-c2nc(-c3ccncc3)c(-c3ccc4c(c3)CC/C4=N\O)[nH]2)cc1 [SB590885] as the compound, how does the “Growth Rate” value ([1]; 0 h, replicate number 2, timepoint 0 hours) read?
A: 1

Q: What about the “Growth Rate” value ([1]; 6 h, replicate number 1, timepoint 6 hours) of the same compound?
A: 0

Q: What about the “Growth Rate” value ([1]; 12 h, replicate number 1, timepoint 12 hours) of the same compound?
A: 0

Q: What about the “Growth Rate” value ([1]; 18 h, replicate number 1, timepoint 18 hours) of the same compound?
A: 0

Q: What about the “Growth Rate” value ([1]; 24 h, replicate number 1, timepoint 24 hours) of the same compound?
A: 0

Q: And the “Population Apoptotic (%)” value [2, 3]?
A: 72%

Q: What about the “Population Fragmented Nuclei (%)” value [2, 3] of the same compound?
A: 22%

Q: And the “Population Healthy Nuclei (%)” value [2, 3]?
A: 42%

Q: What about the “Population Hoechst High Intensity Objects (%)” value [2, 3] of the same compound?
A: 9%

Q: What about the “Population Membrane Permeable-Phenotype (%)” value [2, 3] of the same compound?
A: 45%

Q: And the “Population Mitochondria Different-Phenotype (%)” value [2, 3]?
A: 30%

Q: What about the “Population Mitotic Cells (%)” value [2, 3] of the same compound?
A: 27%

Q: And the “Population Normal (%)” value [2, 3]?
A: 90%

Q: And the “Population Pyknosed Nuclei (%)” value [2, 3]?
A: 34%

Q: What about the “Population Tubulin-Different-Phenotype (%)” value [2, 3] of the same compound?
A: 54%

Q: And the “Total Cell Count” value [2, 3]?
A: 200

Q: What about the “Population Apoptotic (%)” value [2, 4] of the same compound?
A: 88%

Q: What about the “Population Fragmented Nuclei (%)” value [2, 4] of the same compound?
A: 41%

Q: And the “Population Healthy Nuclei (%)” value [2, 4]?
A: 34%

Q: What about the “Population Hoechst High Intensity Objects (%)” value [2, 4] of the same compound?
A: 15%

Q: And the “Population Membrane Permeable-Phenotype (%)” value [2, 4]?
A: 38%

Q: And the “Population Mitochondria Different-Phenotype (%)” value [2, 4]?
A: 28%

Q: And the “Population Mitotic Cells (%)” value [2, 4]?
A: 11%

Q: And the “Population Normal (%)” value [2, 4]?
A: 84%

Q: And the “Population Pyknosed Nuclei (%)” value [2, 4]?
A: 23%

Q: And the “Population Tubulin-Different-Phenotype (%)” value [2, 4]?
A: 51%

Q: What about the “Total Cell Count” value [2, 4] of the same compound?
A: 155

Q: What about the “Population Apoptotic (%)” value [2, 5] of the same compound?
A: 42%

Q: And the “Population Fragmented Nuclei (%)” value [2, 5]?
A: 5%

Q: And the “Population Hoechst High Intensity Objects (%)” value [2, 5]?
A: 3%

Q: What about the “Population Membrane Permeable-Phenotype (%)” value [2, 5] of the same compound?
A: 11%

Q: What about the “Population Mitochondria Different-Phenotype (%)” value [2, 5] of the same compound?
A: 23%

Q: What about the “Population Mitotic Cells (%)” value [2, 5] of the same compound?
A: 57%

Q: What about the “Population Normal (%)” value [2, 5] of the same compound?
A: 96%

Q: And the “Population Pyknosed Nuclei (%)” value [2, 5]?
A: 7%

Q: And the “Population Tubulin-Different-Phenotype (%)” value [2, 5]?
A: 26%

Q: And the “Total Cell Count” value [2, 5]?
A: 149

Q: And the “Population Apoptotic (%)” value [2, 6]?
A: 37%

Q: What about the “Population Fragmented Nuclei (%)” value [2, 6] of the same compound?
A: 6%

Q: What about the “Population Healthy Nuclei (%)” value [2, 6] of the same compound?
A: 87%

Q: And the “Population Hoechst High Intensity Objects (%)” value [2, 6]?
A: 10%

Q: And the “Population Membrane Permeable-Phenotype (%)” value [2, 6]?
A: 14%

Q: And the “Population Mitochondria Different-Phenotype (%)” value [2, 6]?
A: 28%

Q: And the “Population Mitotic Cells (%)” value [2, 6]?
A: 62%

Q: What about the “Population Normal (%)” value [2, 6] of the same compound?
A: 89%

Q: And the “Population Pyknosed Nuclei (%)” value [2, 6]?
A: 5%

Q: What about the “Population Tubulin-Different-Phenotype (%)” value [2, 6] of the same compound?
A: 33%

Q: And the “Total Cell Count” value [2, 6]?
A: 78

Q: And the “Population Apoptotic (%)” value [2, 7]?
A: 85%

Q: What about the “Population Fragmented Nuclei (%)” value [2, 7] of the same compound?
A: 15%

Q: And the “Population Healthy Nuclei (%)” value [2, 7]?
A: 38%

Q: And the “Population Hoechst High Intensity Objects (%)” value [2, 7]?
A: 19%

Q: What about the “Population Membrane Permeable-Phenotype (%)” value [2, 7] of the same compound?
A: 34%

Q: And the “Population Mitochondria Different-Phenotype (%)” value [2, 7]?
A: 34%

Q: What about the “Population Mitotic Cells (%)” value [2, 7] of the same compound?
A: 14%

Q: What about the “Population Normal (%)” value [2, 7] of the same compound?
A: 80%

Q: And the “Population Pyknosed Nuclei (%)” value [2, 7]?
A: 45%

Q: And the “Population Tubulin-Different-Phenotype (%)” value [2, 7]?
A: 37%

Q: What about the “Total Cell Count” value [2, 7] of the same compound?
A: 280

Q: And the “Population Apoptotic (%)” value [2, 8]?
A: 91%

Q: And the “Population Fragmented Nuclei (%)” value [2, 8]?
A: 35%

Q: What about the “Population Healthy Nuclei (%)” value [2, 8] of the same compound?
A: 25%

Q: And the “Population Hoechst High Intensity Objects (%)” value [2, 8]?
A: 21%

Q: What about the “Population Membrane Permeable-Phenotype (%)” value [2, 8] of the same compound?
A: 33%

Q: And the “Population Mitochondria Different-Phenotype (%)” value [2, 8]?
A: 41%

Q: And the “Population Mitotic Cells (%)” value [2, 8]?
A: 8%

Q: And the “Population Normal (%)” value [2, 8]?
A: 78%

Q: What about the “Population Pyknosed Nuclei (%)” value [2, 8] of the same compound?
A: 38%

Q: And the “Population Tubulin-Different-Phenotype (%)” value [2, 8]?
A: 30%

Q: What about the “Total Cell Count” value [2, 8] of the same compound?
A: 196

Q: And the “Population Apoptotic (%)” value [2, 9]?
A: 44%

Q: And the “Population Fragmented Nuclei (%)” value [2, 9]?
A: 5%

Q: What about the “Population Healthy Nuclei (%)” value [2, 9] of the same compound?
A: 90%

Q: And the “Population Hoechst High Intensity Objects (%)” value [2, 9]?
A: 2%

Q: What about the “Population Membrane Permeable-Phenotype (%)” value [2, 9] of the same compound?
A: 12%

Q: What about the “Population Mitochondria Different-Phenotype (%)” value [2, 9] of the same compound?
A: 21%

Q: And the “Population Mitotic Cells (%)” value [2, 9]?
A: 55%

Q: What about the “Population Normal (%)” value [2, 9] of the same compound?
A: 97%

Q: What about the “Population Pyknosed Nuclei (%)” value [2, 9] of the same compound?
A: 3%

Q: And the “Population Tubulin-Different-Phenotype (%)” value [2, 9]?
A: 30%

Q: What about the “Total Cell Count” value [2, 9] of the same compound?
A: 144

Q: What about the “Population Apoptotic (%)” value [2, 10] of the same compound?
A: 50%

Q: What about the “Population Fragmented Nuclei (%)” value [2, 10] of the same compound?
A: 7%

Q: What about the “Population Healthy Nuclei (%)” value [2, 10] of the same compound?
A: 89%

Q: And the “Population Hoechst High Intensity Objects (%)” value [2, 10]?
A: 7%

Q: What about the “Population Membrane Permeable-Phenotype (%)” value [2, 10] of the same compound?
A: 8%

Q: What about the “Population Mitochondria Different-Phenotype (%)” value [2, 10] of the same compound?
A: 38%

Q: And the “Population Mitotic Cells (%)” value [2, 10]?
A: 50%

Q: And the “Population Normal (%)” value [2, 10]?
A: 92%

Q: And the “Population Tubulin-Different-Phenotype (%)” value [2, 10]?
A: 37%

Q: What about the “Total Cell Count” value [2, 10] of the same compound?
A: 80
